Source: PubChem BioAssay
KCNQ1 inh – human KCNQ1 channel inhibition; B-score at 10 µM; CHO-K1 KCNQ1, FluxOR thallium flux fluorescence; stronger effect = higher value; 1.3% of 310,000 active;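 active means compounds whose thallium flux B-score, printed positive for inhibition, exceeds three library SD while starting fluorescence stays within three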;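 further: channel opened by potassium depolarization with thallium stimulus after 20 min compound exposure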
KCNQ1 pot – human KCNQ1 channel potentiation or activation | 0.35% of 310,000 active | CHO-K1 KCNQ1, thallium flux FluxOR fluorescence; stronger effect = higher value | B-score at 10 µM | P51787 | AID 2648;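 active means fluorescence ratio B-score, a plate-corrected score, at least three library SD, with initial intensity B-score within 5 SD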
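Schedule – 37 °C overnight plating, 90-min dark dye load, 20-min compound pretreatment · System – stable KCNQ1 CHO-K1 line · Probe or stimulus – thallium- and potassium-containing depolarizing buffer · Measured by – kinetic FluxOR fluorescence, 10 s baseline plus 110 s post-stimulus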
Kir21 block – blocks the mouse Kir2.1 inward-rectifier potassium channel | HEK293-Kir2.1, FluxOR thallium flux fluorescence; stronger effect = lower value | B-score at 10 µM | 0.85% of 310,000 active | AID 1672;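 active means fluorescence ratio B-score at or below minus 3 SD of library scores, with starting-brightness B-score within 2 SD, cut at about -4.2 in these data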;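 further: channel flux triggered by added potassium and thallium sulfate stimulus; B-score of peak minus minimum fluorescence over baseline after thallium stimulus; more negative B-score means stronger Kir2.1 block with less thallium influx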
hERG protect – shields human hERG channel from block by proarrhythmic agents. Q12809. AID 1511. 0.51% of 310,000 active. activation (rescue from dofetilide block), less the hit threshold, % at 10 µM. CHO-hERG, FluxOR thallium flux, dofetilide IC70 present;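 active means activation above the mean of controls blocked by dofetilide plus 5 SD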;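 further: thallium influx through hERG after potassium depolarization seen as dye fluorescence rise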
KCNK3 inh – human KCNK3 channel inhibition, primary screen; CHO-KCNK3 thallium flux, FluxOR fluorescence; stronger effect = lower value; O14649; 0.84% of 340,000 active; AID 602410; B-score at 10 µM;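 active means B-score under library mean minus 4 SD, starting fluorescence ratio at most library mean plus 5 SD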;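 further: more negative B-score means stronger inhibition of thallium flux through KCNK3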
Target sequence (O14649 whole entry, looked up): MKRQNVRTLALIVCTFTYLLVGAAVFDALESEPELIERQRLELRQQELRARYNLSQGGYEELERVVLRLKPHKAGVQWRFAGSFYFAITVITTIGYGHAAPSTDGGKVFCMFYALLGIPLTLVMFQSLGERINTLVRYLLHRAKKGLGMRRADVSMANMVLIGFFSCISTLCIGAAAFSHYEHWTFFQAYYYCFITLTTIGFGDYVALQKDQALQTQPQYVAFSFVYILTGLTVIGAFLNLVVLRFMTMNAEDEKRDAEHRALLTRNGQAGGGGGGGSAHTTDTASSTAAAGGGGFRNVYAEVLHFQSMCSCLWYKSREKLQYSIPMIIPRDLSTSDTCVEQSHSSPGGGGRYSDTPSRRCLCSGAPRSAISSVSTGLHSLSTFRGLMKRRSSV
KCNK9 inh – human KCNK9 channel inhibition. Q9NPC2. HEK293 KCNK9, FluxOR thallium flux fluorescence; stronger effect = lower value. B-score at 10 µM. 1.2% of 310,000 active;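 active means ratio B-score over 3 SD below the library mean, with starting fluorescence within 5 SD of its mean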;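 further: negative B-score means less thallium flux so channel inhibition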
Target sequence (Q9NPC2 whole entry, looked up): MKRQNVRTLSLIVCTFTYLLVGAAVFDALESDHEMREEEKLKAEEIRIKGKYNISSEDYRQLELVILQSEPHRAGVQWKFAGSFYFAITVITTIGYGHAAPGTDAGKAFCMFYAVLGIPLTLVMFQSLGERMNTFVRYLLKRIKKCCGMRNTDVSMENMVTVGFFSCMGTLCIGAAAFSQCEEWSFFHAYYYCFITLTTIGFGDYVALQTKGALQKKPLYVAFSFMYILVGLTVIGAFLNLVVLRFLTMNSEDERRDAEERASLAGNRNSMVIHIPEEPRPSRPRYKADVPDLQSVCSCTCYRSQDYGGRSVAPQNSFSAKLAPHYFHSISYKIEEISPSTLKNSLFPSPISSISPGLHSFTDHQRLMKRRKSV
Each line names hits and unclear results; the compound was inactive in the other large screens. This is a sample that favours compounds with a hit; in the whole collection about 3.7% have one here.

Cc1ccc(-n2nc3c(=O)n(CCCC(=O)NCc4ccc(C)o4)nc(C)c3c2C)cc1	none
N#Cc1ccccc1OCC(=O)NNC(=O)CCNC(=O)c1ccccc1	none (no result: KCNQ1 inh, KCNQ1 pot, Kir21 block, hERG protect, KCNK9 inh)
CN(C)CCN(Cc1cc2cc3c(cc2nc1Cl)OCO3)C(=O)c1ccco1	none
COc1ccc(CNC(=O)COC(=O)c2cc(S(=O)(=O)N3CCOCC3)ccc2O)cc1OC	none (no result: KCNQ1 inh, KCNQ1 pot, Kir21 block, hERG protect, KCNK9 inh)
CN(C)CC(CCC(CN(C)C)C(=O)c1ccccc1)C(=O)c1ccccc1 (stereo not given)	KCNQ1 pot 20
CCN(CC)c1ccc(/C=C/c2ccc3ccc(OC)cc3[n+]2CC)cc1	Kir21 block -16, KCNK3 inh -13, KCNK9 inh -7.1
O=C(NCC1OCCCN1S(=O)(=O)c1cc(F)ccc1F)C(=O)NC1CCCC1 (stereo not given)	none
CCOC(=O)c1c(NC(=S)NCCc2ccccc2)sc2c1CC(C(C)C)OC2 (stereo not given)	KCNQ1 pot 8
COc1ccc(NC(=O)CSc2nc3nc(-c4cccs4)cc(C(F)(F)F)c3c(=O)[nH]2)c(OC)c1	KCNQ1 inh 9
CCOc1cccc(C(=O)Nc2ccccc2OC(F)F)c1	none
Cc1ccc(CSCC(=O)Nc2cc(S(=O)(=O)N3CCOCC3)ccc2OCC(F)(F)F)cc1	none (no result: KCNQ1 inh, KCNQ1 pot, Kir21 block, hERG protect, KCNK9 inh)
CCOc1ccc(NC(=O)c2ccc(NC(=O)CSc3nc4ccccc4c(=O)[nH]3)cc2)cc1	hERG protect 4.7
COC(=O)c1c(NC(=O)CCNCc2ccco2)sc2c1CCC2	Kir21 block -8.09
O=C(NNc1c2ccccc2nc2ccccc12)c1ccccc1Cl	KCNQ1 pot 9
O=C(N/N=C/c1ccc(-c2cccc([N+](=O)[O-])c2)o1)[C@H]1C[C@@H]1c1ccccc1	KCNK9 inh -10
CCOc1ccc(C(=O)NC(C(=O)NCC(c2cccs2)N(C)C)C(C)C)cc1 (stereo not given)	none (no result: KCNQ1 inh, KCNQ1 pot, Kir21 block, hERG protect, KCNK9 inh)
N#CC1=C(N)n2c(s/c(=C\c3ccco3)c2=O)=C(C#N)C1c1ccco1 (stereo not given)	none
Cc1cc(Nc2ccccc2)nc(NCc2ccccc2)n1	Kir21 block -10.7
CC(C)(Oc1ccc(Cl)cc1)C(=O)O/N=C(\N)c1ccncc1	none
c1ccc(C2c3[nH]c4ccccc4c3CCN2Cc2cccn2-c2ccccn2)nc1 (stereo not given)	none
Cc1ccc(Nc2nc(-c3ccccc3)cs2)nc1	none
Cc1ccc(OCCNC(=O)c2ccccc2N)cc1	none
CN(C[C@H](Cc1ccccc1)N(C[C@H](Cc1ccccc1)N(CCC(C)(C)C)N=O)N=O)N=O	KCNQ1 inh 8
O=[N+]([O-])c1ccc(Nc2ccc3ccccc3c2)nc1	hERG protect 5.5
CCCc1sc(N)nc1-c1ccc(Cl)cc1	Kir21 block -4.3
O=C(N[C@H]1CCC(=O)N(CCSc2ccc(Br)cc2)CC1)OCc1ccccc1	none (no result: KCNQ1 inh, KCNQ1 pot, Kir21 block, hERG protect, KCNK9 inh)
N=c1oc2cc(O)ccc2cc1C(=O)Nc1ccc(Cl)cc1	KCNQ1 inh 6
COc1cc(CNCCCN2CCOCC2)cc(Br)c1OCc1ccc(Cl)cc1	Kir21 block -8.2
O=S(=O)(Nc1nc2ccccc2nc1Nc1ccc2c(c1)OCCO2)c1cccs1	KCNQ1 inh 12
O=C1OC(/C(=C\Nc2cc(Cl)ccc2O)[N+](=O)[O-])c2ccccc21 (stereo not given)	none
COC(=O)c1cc(NC(=O)c2cc(-c3ccc(Cl)cc3)oc2C(F)(F)F)ccc1N1CCOCC1	KCNQ1 inh 7
CC(=O)c1ccc(N2CCN(C(=O)/C=C/c3ccc(S(=O)(=O)NCc4ccco4)cc3)CC2)cc1	hERG protect 4.9
CC(=O)C1=C(C)NC(SCC(=O)Nc2nc3ccccc3s2)=C(C#N)C1c1ccc(Cl)cc1 (stereo not given)	KCNQ1 inh 7
Cc1cc(NCCCCCCCNc2cc(C)nc3cc([N+](=O)[O-])ccc23)c2ccc([N+](=O)[O-])cc2n1	none (no result: KCNQ1 inh, KCNQ1 pot, Kir21 block, hERG protect, KCNK9 inh)
Cc1ccc(C(OCC(O)CNC(C)c2ccccc2)c2ccccc2)cc1 (stereo not given)	Kir21 block -6
CCCCN(CCCC)c1nc2ccccc2nc1C(C#N)C(=O)NCCCOC (stereo not given)	KCNQ1 inh 15
Cn1c(O)c(C=NCCCCCC(=O)O)c(=O)n(C)c1=O	none (no result: KCNQ1 inh, KCNQ1 pot, Kir21 block, hERG protect, KCNK9 inh)
O=C(COC(=O)c1ccc([N+](=O)[O-])o1)NC1CCCc2ccccc21 (stereo not given)	none (no result: KCNQ1 inh, KCNQ1 pot, Kir21 block, hERG protect, KCNK9 inh)
O=S(=O)(NCCSc1ccc(Cl)cc1)c1ccc(F)cc1	none
CCCc1c(C)nc2c(OC)cccc2c1SCC(=O)O	hERG protect 4.7
CN1CCN(c2cc(N3CCc4ccccc4C3)c(F)cc2[N+](=O)[O-])CC1	Kir21 block -4.7
C=CCNCCCOc1ccc(Cl)cc1C(C)(C)C	Kir21 block -14
CCC(C)NC(C(=O)Nc1ccc(Cl)c([N+](=O)[O-])c1)c1ccccc1 (stereo not given)	KCNK9 inh -6.98
Cc1cc(/C=C2\SC(=S)N(C)C2=O)c(C)n1-c1cccc(O)c1	KCNK9 inh -6.8
O=C(NNc1ccccc1)NC(Cc1ccccc1)C(=O)O (stereo not given)	none (no result: KCNQ1 inh, KCNQ1 pot, Kir21 block, hERG protect, KCNK9 inh)
CSc1nc2c(c(=O)[nH]1)C(c1ccc(F)cc1)CC(=O)N2 (stereo not given)	hERG protect 12
O=C(CSc1ccccc1)OCC(=O)N1CCN(C(=O)c2ccco2)CC1	none (no result: KCNQ1 inh, KCNQ1 pot, Kir21 block, hERG protect, KCNK9 inh)
CC(=O)c1cc2ccc(O)cc2oc1=O	KCNQ1 inh 7
COc1cccc(/C=C/C(=O)OCC(=O)NCCCc2ccccc2)c1OC	none (no result: KCNQ1 inh, KCNQ1 pot, Kir21 block, hERG protect, KCNK9 inh)
CCCCNC(=S)N1CCn2cccc2C1c1ccccc1 (stereo not given)	none
Oc1c(Cl)cc(Cl)cc1/C=N/Nc1ncc(Br)cn1	none
CC(Sc1ccccc1)C(=O)N1CCN(S(=O)(=O)c2ccccc2F)CC1 (stereo not given)	none
O=C(COC(=O)/C=C/c1ccccc1Cl)NC1CCCC1	none (no result: KCNQ1 inh, KCNQ1 pot, Kir21 block, hERG protect, KCNK9 inh)
COc1cc2c(cc1OC)C(c1ccc(Br)cc1)CC(=O)N2 (stereo not given)	none
Cc1ccc(Nc2cc(C)c3ccc(O)cc3n2)cc1C	Kir21 block -5.09
COc1cc(/C=C2\SC(=S)N(C(Cc3ccccc3)C(=O)O)C2=O)ccc1O (stereo not given)	Kir21 block -4.5
Fc1ccc(NC(=S)Nc2nccs2)cc1	hERG protect 10.1
Cc1cc(Nc2ncc(Cl)cc2Cl)n(-c2ccccc2C)n1	Kir21 block -4.8
Fc1ccc(CNC(=S)NC2CCCCCC2)cc1	none
